Screens deposited in PubChem by several laboratories.
The list is not random: actives were taken first. Their share in the collection is about 4.9%.
CHT inh – inhibitors of human choline transporter CHT | AID 488975, 2010 | CHT-expressing cells, membrane potential dye, choline response; stronger effect = lower value | 310,000 tested, 0.86% active | B-score at 10 µM;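 active = B-score over 3 SD under the library average, and starting fluorescence ratio not unusually high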;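 also: choline stimulus applied at its EC90 after an EC20 pre-addition; B-score computed on integrated fluorescence ratio after choline addition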
Target sequence (Q9GZV3 whole entry, looked up): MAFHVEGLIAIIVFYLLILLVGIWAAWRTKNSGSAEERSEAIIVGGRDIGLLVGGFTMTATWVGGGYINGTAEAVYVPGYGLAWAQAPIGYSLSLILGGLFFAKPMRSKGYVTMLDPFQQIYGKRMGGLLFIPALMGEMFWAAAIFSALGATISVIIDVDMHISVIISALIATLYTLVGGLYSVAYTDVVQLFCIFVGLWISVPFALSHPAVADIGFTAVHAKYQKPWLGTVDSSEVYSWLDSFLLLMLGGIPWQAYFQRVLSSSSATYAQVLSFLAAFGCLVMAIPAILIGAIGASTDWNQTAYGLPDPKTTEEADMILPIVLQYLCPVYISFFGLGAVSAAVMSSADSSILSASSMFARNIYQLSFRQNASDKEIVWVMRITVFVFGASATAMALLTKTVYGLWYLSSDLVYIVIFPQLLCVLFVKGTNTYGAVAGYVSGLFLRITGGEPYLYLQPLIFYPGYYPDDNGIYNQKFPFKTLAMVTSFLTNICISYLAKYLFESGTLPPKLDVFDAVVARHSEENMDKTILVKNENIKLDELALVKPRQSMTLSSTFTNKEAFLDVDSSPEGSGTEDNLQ
CHT PAM – CHT positive allosteric modulators, primary screen, cell-based, membrane potential dye, choline EC20; AID 488977, 2010; 310,000 tested, 0.49% active; High affinity choline transporter 1 (Homo sapiens), Q9GZV3; CHT-expressing cells; stronger effect = higher value; LV-AA mutant CHT in HEK293 cells; B-score at 10 µM;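 active = initial fluorescence not abnormally high and integrated response B-score, plate-corrected, over 3 SD above library mean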
HSF1 inh – HSF1 inhibitors in luciferase reporter cells, primary screen, cell-based, NIH3T3, luminescence; NIH3T3-HGL HSE-luciferase, MG132-induced, luminescence 8 h; stronger effect = lower value; activity change, negative = inhibition, % at 7.5 µM (by protocol); 300,000 tested, 0.77% active; AID 2098, 2009;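 active = more than half of replicate wells show activity change below -50%, luminescence cut by over half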;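 also: luciferase reports HSF-1 transcriptional activity via heat shock element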
PHOSPHO1 inh – PubChem AID 1565 | inhibition, % at 13.3 µM | recombinant PHOSPHO1, absorbance phosphatase assay | 290,000 tested, 1.1% active; in the data active = inhibition above about 60%
HSF1 activator – HSF-1 activators, primary screen, NIH3T3-HGL cells, MG132 stress, luminescence, single point | 300,000 tested, 1.7% active | NIH3T3-HGL HSF-1 luciferase reporter, 8 h; 100% = twice DMSO control signal | AID 504408, 2011 | activation, % at 9 µM;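 active = mean replicate activation of at least 50% with a set share of replicates each reaching 50%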
Hep lipid drop – inhibitors of hepatocyte lipid droplet formation, primary screen, imaging, high-throughput imaging, BODIPY stain; 240,000 tested, 0.4% active; inhibition, % at 6.5 µM; AID 1656, 2009; AML12 mouse hepatocytes, oleate lipid droplets;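 active = lipid droplet intensity inhibited by at least 50%, with more than 500 cells counted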
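Test system: AML12 mouse liver cells; schedule: overnight exposure; technique: high-content imaging of BODIPY-stained droplets and DAPI nuclei; read-out: % inhibition of corrected integrated BODIPY droplet signal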
A number is an active result; i = inactive; nt = no result shown.

SMILES | CHT inh | CHT PAM | HSF1 inh | PHOSPHO1 inh | HSF1 activator | Hep lipid drop
COc1cc(SC)ccc1C(=O)Nc1cc(C)c(OCC(=O)N2CCOCC2)c(C)c1 | i | i | i | i | i | i
Cc1ccc2c(c1)N(CC(=O)NCCCN1CCCCC1C)C(=O)c1cccnc1O2 (configuration not stated) | i | i | i | i | i | i
Cc1ccccc1-n1c(SCC(=O)c2cc(C)n(C)c2C)nnc1-c1ccncc1 | i | i | i | 93 | i | nt
C=CCc1ccc(OCc2ccc(C(=O)Nc3ccc(NC(C)=O)cc3)o2)c(OC)c1 | i | i | i | i | 57 | i
Cc1ccc(S(=O)(=O)Cc2cc(F)c([N+](=O)[O-])cc2[N+](=O)[O-])cc1 | -6.4 | i | i | i | i | i
Cc1cc(S(=O)(=O)N2CCCC2)ccc1OCC(=O)NCc1ccccc1 | i | i | -77.2 | i | i | i
COc1ccccc1-n1c(CNC(=O)COc2ccccc2)n[nH]c1=S | i | i | i | 81.6 | i | i
Cc1csc(NC(=O)Nc2cccc(Cl)c2)n1 | i | i | i | i | 55.4 | i
CCSc1nnc(-c2ccc(S(=O)(=O)NCc3cccs3)cc2)o1 | i | i | -68 | i | i | nt
CC1CN(C(=O)CCC(=O)N2CCCCC2)c2cc(Cl)ccc2O1 (configuration not stated) | i | i | i | i | i | i
CC(=O)N1CCN(C(=O)c2ccc3oc(CCCc4ccccc4)nc3c2)CC1 | i | i | i | i | i | i
CCOc1ccc(N(C(=O)c2ccccc2Cl)C2=NC(C)(C)CS2)cc1 | i | i | i | i | 51 | i
COCC1CCN(C(=O)c2ccc(OC)c(OC3CCN(C(C)C)CC3)c2)CC1 | i | i | i | i | i | i
CCCCCNC(=O)c1cccc(S(=O)(=O)N2CC3(C)CC2CC(C)(C)C3)c1 (configuration not stated) | i | i | i | nt | i | nt
COc1ccccc1NC(=O)c1cnc(SCC(=O)NCC2CCCO2)n(C)c1=O (configuration not stated) | i | i | i | nt | 170.9 | nt
O=S1(=O)NC(=NCC(c2ccco2)N2CCCCC2)c2ccccc21 (configuration not stated) | i | i | i | i | 85 | i
CCN1CCSc2ccc(C(=O)NCc3cc(Br)ccc3OC)cc21 | i | i | i | i | i | i
CN(C)C(/C=C/Nc1ccc(C#N)cc1)=C(C#N)C#N | i | i | i | i | i | nt
CC(=O)c1ccc(N(C(=O)c2ccco2)C(C(=O)NC2CCCC2)c2ccc(N3CCOCC3)cc2)cc1 (configuration not stated) | i | i | i | i | 69 | i
CCCC(=O)Nc1ccc(Oc2ccc(NC(=O)CCC)cc2)cc1 | i | i | i | i | i | i
CC(=O)N1CCc2cc(S(=O)(=O)NCC(=O)NCc3ccccc3Cl)ccc21 | i | i | i | 65 | i | i
CCCCn1c(SCC(=O)Nc2ccccc2C(F)(F)F)nc2ccsc2c1=O | i | i | i | i | i | nt
OCCN1CCN(CCCN2c3ccccc3Sc3ccc(Cl)cc32)CC1 | i | i | i | i | i | i
Cc1ccccc1OCC(=O)OCC(=O)Nc1ccc(S(N)(=O)=O)cc1 | i | i | i | i | i | nt
Cc1cc(Cl)ccc1OCCCC(=O)N1CCCCC1 | i | i | i | i | i | i
SMILES | CHT inh | CHT PAM | HSF1 inh | PHOSPHO1 inh | HSF1 activator | Hep lipid drop
CC1CCN(CCc2nc3cc(NC(=O)COc4ccc(Cl)cc4)ccc3n2C)CC1 | i | i | i | i | 72 | i
CCOC(=O)N1CCN(C(=O)c2ccc3oc(CCCc4ccccc4)nc3c2)CC1 | i | i | i | i | 61.3 | i
COCCn1c(SCc2cnc(-c3ccccc3)s2)nnc1-c1ccncc1 | i | i | i | i | i | nt
Clc1ccccc1OCc1nc(-c2ccccn2)no1 | i | i | i | i | 60 | i
O=C(N/N=C/c1ccco1)c1cccc(N2Cc3ccccc3C2)c1 | i | i | i | i | i | i
CCc1cc[n+](CC(=O)Nc2ccc(Cl)cc2Cl)cc1 | i | i | -71.7 | i | i | i
COc1ccc(C(=O)CC(=O)C(=O)NCCc2cccc(C)c2)cc1 | i | i | i | i | 70 | i
Cc1ccc(NC(=S)NC(=O)c2cncc(Br)c2)cc1Cl | i | i | i | nt | i | nt
Cc1cc(C)n(Cc2ccc(NC(=O)c3nn(C)cc3[N+](=O)[O-])cc2)n1 | i | i | i | i | 131 | i
O=C1C(Cl)=C(Nc2ccccc2)C(=O)c2ccccc21 | i | i | i | i | i | i
O=S(=O)(Cc1cccc(F)c1)c1c[nH]c2ccccc12 | i | i | i | i | i | nt
Cc1cc(NCCCN2CCOCC2)n2ncc(-c3ccc(Cl)cc3)c2n1 | i | i | i | i | i | nt
O=[N+]([O-])c1ccc2nc(-c3ccccc3)n(OCc3ccc(Cl)cc3)c2c1 | i | i | i | i | 58.9 | nt
Clc1ccc2nc(COc3ccccc3)[nH]c2c1 | i | i | i | i | i | i
CCC(=O)Nc1cccc(C2=NOC3(C2)C[C@@H](C(N)=O)N(C(=O)c2cc([N+](=O)[O-])cc([N+](=O)[O-])c2)C3)c1 (some centres not stated) | i | i | i | i | i | i
CCn1c(C(=O)OC)cc2c1ccn2-c1ccc(F)cc1 | i | i | i | i | 52 | i
Cc1cccc(OCC(=O)Nc2ccc3c(c2)nc(CN2CCCCC2)n3C)c1 | i | i | i | i | i | i
COc1ccc(CSc2cccc3cccnc23)cc1[N+](=O)[O-] | i | i | i | i | i | i
CCOC(=O)Nc1ccc2c(c1)N(C(=O)CCN1CCOCC1)c1ccccc1S2=O (configuration not stated) | i | i | i | i | 80.3 | nt
Cc1ccc(N/N=C2\CS(=O)(=O)N(C)c3ccsc32)cc1 | i | i | i | i | 87.5 | i
CCN1c2ccccc2-c2nc3ccccc3n2C1c1ccco1 (configuration not stated) | i | i | i | i | i | nt
Cc1cccc(C(=O)OCC(=O)c2c(N)n(CC(C)C)c(=O)n(C)c2=O)c1O | i | i | i | nt | i | nt
COc1ccc(-n2nc(C(=O)NCC(=O)NCc3ccccc3OC)c3ccccc3c2=O)c(OC)c1 | i | i | -59.9 | i | i | i
C/C(Cl)=C/Cc1c(C)[nH]c2ccc(C)cc2c1=O | i | i | i | i | 58.2 | nt
CN(C)C(/C=C/Nc1ccc(F)cc1)=C(C#N)C#N | i | i | i | i | i | nt
COCc1cc(=O)[nH]c(Nc2nc3ccccc3o2)n1 | i | i | i | i | 83.8 | nt
CCC(=O)OCCNc1cc(Sc2nc3ccccc3s2)c2nonc2c1[N+](=O)[O-] | i | i | i | 88.1 | 84.8 | nt
Cc1cccc(N2C(=O)CC(Sc3nc(C)c4c(n3)CCCC4)C2=O)c1 (configuration not stated) | i | i | i | i | i | i
CCN(CC)S(=O)(=O)c1cccc(NC(=O)C2SC(=Nc3ccc(C)cc3C)C(C(=O)NCC3CCCO3)=C2N)c1 (configuration not stated) | i | i | i | i | i | i
CC[C@H](C)[C@H](NC(N)=O)C(=O)NCCc1ccc(Cl)cc1 | i | i | i | i | i | i
